Each block holds one compound with its values, some of them ahead of it.
Experiments:
[1] = Half-life in OFA rat at 1 mg/kg, iv measured upto 24 hrs by HPLC/UV analysis; assay type: ADME, organism-based; conditions: in vivo
How it was run: (§1)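 Catheters were placed in the femoral artery and vein of female OFA rats, followed by 96 h recovery. IV doses went into the femoral vein: 2.5 mg/kg in ethanol/dimethylisosorbide/PEG400/5 % glucose (10/15/35/40), or 1 mg/kg in NMP/PEG200 (30:70). Plasma samples at 5, 15, 30 min and 1, 2, 4, 6, 8, 24 h. Parameters reported over 24 h. n=2–4.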

[2] = Clearance in OFA rat at 1 mg/kg, iv measured upto 24 hrs by HPLC/UV analysis; assay type: ADME, organism-based; conditions: in vivo; how it was run: as §1
Mus musculus [3] = species on record: Mus musculus; test: Antiangiogenic activity in C57BL/6jNpa mouse harbouring mouse B16-BL6 cells assessed as reduction in K-trans level by measuring T/C ratio measured after 3 days by DCE-MRI assay; assay type: functional; conditions: time 3 day
How it was run: (§2)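 C57BL/6JNpa mice bearing B16/BL6 cervical lymph-node metastases, at least 8 per group, anaesthetized and given contrast agent; DCE-MRI Ktrans and iAUEC (permeability) and Vp (plasma volume) measured before and again after daily treatment; change per mouse recorded, mean ± SEM, one-way ANOVA with Holm-Sidak comparisons versus vehicle.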

[4] = Antitumor activity against rat BN472 cell implanted in Brown-Norway rat assessed as T/C ratio at 1 mg/kg, po qd measured upto 14 days; assay type: functional; conditions: time <= 14 day
How it was run: (§3)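 Female Brown-Norway rats (160-180 g) given 3 mm³ BN472 tumor fragments in mammary fat pads; at about 200 mm², randomized into groups of 7-8 and dosed orally with compound or PEG300 vehicle over 14 days; tumor growth followed, T/C computed; significance by 2-way RM-ANOVA.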

Mus musculus [5] = species on record: Mus musculus; test: Antiangiogenic activity in C57BL/6jNpa mouse harbouring mouse B16-BL6 cells assessed as reduction in tumor plasma volume by measuring T/C ratio measured after 3 days by DCE-MRI assay; assay type: functional; conditions: time 3 day; how it was run: as §2
[6] = Antitumor activity against rat BN472 cell implanted in Brown-Norway rat assessed as T/C ratio at 1 mg/kg, po administered once every 2 days measured upto 14 days; assay type: functional; conditions: time <= 14 day; how it was run: as §3
[7] = Tmax in OFA rat at 25 mg/kg, po measured upto 24 hrs by HPLC/UV analysis; assay type: ADME, organism-based; conditions: in vivo
How it was run: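 Female OFA rats, femoral artery/vein catheterized and recovered 96 h. Oral gavage of a micronized suspension in 0.5 % carboxymethyl cellulose at 25 or 3 mg/kg. Bioavailability taken against femoral-vein iv dosing. Plasma sampled 5 min–24 h (9 time points).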

- half-life [1]: 2.5 h
- clearance [2]: 3 mL/min/kg
SMILES: O=C(Nc1cccc(C(F)(F)F)c1)c1cccc2cc(Oc3cc(CO)ncn3)ccc12 [BFH-772]

SMILES: Nc1nccc(Oc2ccc3c(C(=O)Nc4ccc(F)c(C(F)(F)F)c4)cccc3c2)n1
- T/C (Mus musculus [3]): 0.39
- T/C [4]: 0.028
- T/C (Mus musculus [5]): 0.36
- T/C [6]: 0.176

- Tmax [7]: 2 h
SMILES: Nc1nccc(Oc2ccc3c(C(=O)Nc4cccc(C(F)(F)F)c4)cccc3c2)n1

From ChEMBL document CHEMBL5252510, “A Novel Potent Oral Series of VEGFR2 Inhibitors Abrogate Tumor Growth by Inhibiting Angiogenesis” (J Med Chem, 2016)
